Compounds with a hit are over-represented: about 0.6% of the library has one in this group of screens.
Keap1 Nrf2 FP – disrupts human Keap1 binding to Nrf2 peptide; Keap1 Kelch-Nrf2 peptide fluorescence polarization, 1536-well; inhibition, % at 9.4 µM; 0.15% of 340,000 active; in the data active = inhibition above about 12%;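 note: human Keap1 Kelch domain with fluorescein labeled Nrf2 9mer peptide probe; higher means more block of Keap1 binding to Nrf2 peptide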
Target sequence (Q14145 whole entry, looked up, the tested form may be a part): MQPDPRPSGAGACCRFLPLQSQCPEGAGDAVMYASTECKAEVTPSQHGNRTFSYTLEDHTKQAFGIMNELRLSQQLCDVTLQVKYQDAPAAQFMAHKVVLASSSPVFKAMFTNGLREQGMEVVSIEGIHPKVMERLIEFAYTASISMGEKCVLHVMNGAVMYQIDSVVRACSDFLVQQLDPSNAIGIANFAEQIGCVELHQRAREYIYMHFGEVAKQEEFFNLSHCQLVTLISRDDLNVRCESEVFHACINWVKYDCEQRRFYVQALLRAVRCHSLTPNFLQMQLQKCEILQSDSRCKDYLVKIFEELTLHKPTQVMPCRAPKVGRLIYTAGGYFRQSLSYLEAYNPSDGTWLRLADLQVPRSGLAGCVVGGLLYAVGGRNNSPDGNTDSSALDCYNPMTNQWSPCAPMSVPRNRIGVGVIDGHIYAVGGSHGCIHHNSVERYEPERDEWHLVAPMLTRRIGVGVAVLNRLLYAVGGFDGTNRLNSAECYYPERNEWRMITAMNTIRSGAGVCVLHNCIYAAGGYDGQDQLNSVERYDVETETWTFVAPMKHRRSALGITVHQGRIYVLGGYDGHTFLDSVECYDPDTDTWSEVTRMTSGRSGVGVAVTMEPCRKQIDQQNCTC
Rtt109 HAT inh – blocks Candida albicans Rtt109/Vps75 acetyltransferase activity; Q5AAJ8; purified Rtt109/Vps75, ThioGlo CoA-SH fluorescence, 4 h; inhibition, % at 34.9 µM; 0.16% of 330,000 active;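 active = inhibition of at least 50% in every replicate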
Tn6 DDE FP – disrupts Tn6 cyclic peptide binding to fibrin D-Dimer-E complex; Fibrin DD(E) TRITC-Tn6 fluorescence polarization displacement; inhibition, % at 8.3 µM; 0.21% of 370,000 active; AID 720509;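 active = inhibition above a per-campaign cutoff: mean of compounds within control limits plus 3 SD, cut at about 15% in these data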
C-LANA FP – KSHV C-LANA DNA binding inhibition. MBP-C-LANA/FAM-LBS DNA binding, fluorescence polarization. inhibition, % at 9 µM. 0.078% of 340,000 active. AID 504423;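 active = highest replicate inhibition at or above 60% at 9 µM, even if other replicates fall short; inactive = all replicates below 60% inhibition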
Tn7 DDE FP – disrupts Tn7 cyclic peptide binding to fibrin D-Dimer-E complex; 0.13% of 370,000 active; FP displacement of FITC-Tn7 peptide from fibrin DD(E); 0% = median of compound wells per plate; inhibition, % at 8.3 µM; AID 720508;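 active = inhibition above the mean of compounds falling within the control limits plus 3 SD of them, cut at about 14% in these data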
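System: human fibrin DD(E); quantity: Fibrin-DD(E) at 2 µM final; also added: fluorescent Tn7 probe at 0.1 µM; compound dosing: single nominal test concentration of 8.3 µM per compound; schedule: 10 min preincubation, 3 h with tracer, room temperature; detection: fluorescence polarization of the labelled Tn7 tracer; repeats: one replicate per compound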
DDE Tn6 FP ctr – counter-screen hit for Tn6 peptide-fibrin DD(E) binding disruption; shares compounds with Tn6 DDE FP; TRITC-Tn6 fluorescence polarization displacement; 0% = median of compound wells, not DMSO; inhibition, % at 8.3 µM; 2% of 680 active; AID 720621;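 active = inhibition above the mean of test compounds lying between the control limits plus 3 SD of those, cut at about 14% in these data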
DDE Tn6 confirm – confirmation of inhibitors of Tn6 binding to human fibrin DD(E); shares compounds with Tn6 DDE FP; FP displacement of TRITC-Tn6 peptide from DD(E); 0% = per-plate median of test wells; inhibition, % at 8.3 µM; 10% of 680 active; AID 720631;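 active = inhibition above the mean of compounds lying within the control limits plus 3 SD, cut at about 16% in these data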
A number is an active result; n = inactive; u = inconclusive; x = no result given; + = active, no number.

SMILES	Keap1 Nrf2 FP	Rtt109 HAT inh	Tn6 DDE FP	C-LANA FP	Tn7 DDE FP	DDE Tn6 FP ctr	DDE Tn6 confirm
CC(C)CCn1c(=O)c2ccccc2n2c(CN3CCOCC3)nnc12	n	n	15.7	n	n	n	n
Cc1ccccc1NC(=O)c1ccccc1NC(=O)c1ccco1	n	n	16.5	n	n	n	n
CCc1cc(C(=O)c2ccccc2OC)c(N)s1	n	x	n	n	n	x	x
Cc1ccc(OCc2nnc(SCC(=O)Nc3ccc4c(c3)OCO4)n2Cc2ccco2)cc1	x	x	n	x	n	x	x
Cc1c(Cl)c([N+](=O)[O-])nn1CC(=O)NCc1cccnc1	n	n	n	n	n	x	x
COC(=O)[C@H](C(C)C)N(Cc1ccccc1)S(=O)(=O)CCN1CCCC1	n	n	n	n	n	x	x
O=C(OC12CCCN(C1)/C(=C/c1ccc(Cl)cc1)C2)c1ccco1 (stereo unspecified)	x	x	n	x	n	x	x
COc1cc2c(cc1OC)CSC1C(=O)N(C)C(SC2)C(=O)N1C	x	x	n	x	n	x	x
Cc1cc(C)cc(C(=O)OCCCN(C)C2CN(Cc3cn(Cc4cccc(F)c4)nn3)S(=O)(=O)C2)c1 (stereo unspecified)	x	x	n	x	n	x	x
CC(C)C[C@@H]1NC(=O)[C@H]2C[C@]3(c4ccccc4)c4ccccc4N[C@H]3N2C1=O	x	x	n	x	n	x	x
COc1cccc(N2CCN(C(=O)CCn3nnc4ccccc43)CC2)c1	x	x	n	x	n	x	x
CCOC(=O)N1CCN(C(=O)c2ccc(NC(C)=O)cc2)CC1	n	n	n	n	n	x	x
COc1ccc(C(=O)CSc2nnc(-c3cccc(Cl)c3)n2Cc2ccco2)cc1	x	x	n	x	n	x	x
O=S(=O)(N[C@H]1CCCC[C@@H]1N1CCOCC1)c1ccc(Cl)cc1	x	x	n	x	n	x	x
Cc1ccccc1CNC(=O)C1CCC(CNS(=O)(=O)c2cccc3cccnc23)CC1 (stereo unspecified)	x	x	n	x	n	x	x
C=CCn1c(SCC(N)=O)nnc1-c1ccc(C)cc1	x	x	n	x	n	x	x
Cc1c(C(=O)c2no[n+]([O-])c2C(=O)c2cnn(C)c2C)cnn1C	n	u	16	n	n	n	n
O=c1ccc2nc3ccccc3sc-2c1	x	x	19.6	x	n	n	n
COc1cc2c3nnc(-c4ccccc4)c-3cn(Cc3ccc(F)cc3)c2cc1OC	n	n	n	n	n	x	x
Nc1nnc(CCCCCCCCCCc2nnc(N)s2)s1	n	n	n	n	n	x	x
COC(=O)c1sc(S(=O)(=O)N2CCCCC2)c(C(=O)OC)c1C	n	n	n	n	n	x	x
CCN(CC)C(=O)CC[C@@H]1CC[C@]2(CCCN(Cc3cccnc3)C2)O1	x	x	n	x	n	x	x
O=C(CSc1nnc(-c2ccccn2)n1Cc1ccco1)Nc1ccc(Oc2ccccc2)cc1	x	x	n	x	n	x	x
O=C(Cc1cccs1)Nc1cccc(-c2nc3cc4ccccc4cc3[nH]2)c1	n	n	143.7	n	n	n	34.0
CCCCN(C(=O)c1ccc(Cl)c(S(=O)(=O)N2CCOCC2)c1)c1c(N)n(CCC)c(=O)[nH]c1=O	n	n	17.3	n	n	n	n
SMILES	Keap1 Nrf2 FP	Rtt109 HAT inh	Tn6 DDE FP	C-LANA FP	Tn7 DDE FP	DDE Tn6 FP ctr	DDE Tn6 confirm
COc1ccc(N2CCN(CCNS(=O)(=O)c3ccc(F)cc3)CC2)cc1	x	x	n	x	n	x	x
CCC(C)(C)C1CCc2c(sc(N)c2C(N)=O)C1 (stereo unspecified)	n	n	17.4	n	n	n	n
CC(C)C(Cl)=NOC(=O)Nc1ccc(S(N)(=O)=O)cc1	n	n	15.9	n	n	n	n
Cc1cccc(NC(=S)NCc2ccc3c(c2)cc(C)n3C)c1C	n	n	23	n	n	n	n
CC(=O)c1cccc(NC(=O)COC(=O)c2n[nH]c3ccccc23)c1	n	n	15.7	n	n	n	n
COc1ccc(CC(=O)OCC(=O)N2CCCC(C)C2)cc1 (stereo unspecified)	n	n	15.2	n	n	n	n
COc1cc2sc3ccc(-c4ccc(CN5CCOCC5)cc4)cc3c(=O)c2cc1OC	n	n	18	n	n	n	n
COc1ccc(C(=O)c2no[n+]([O-])c2C(=O)c2ccc(OC)cc2)cc1	n	n	n	n	n	x	x
O=C(CCNS(=O)(=O)c1ccccc1)OCc1ccc([N+](=O)[O-])cc1	x	x	n	x	n	x	x
CCOC(=O)[C@@]12CCCC3=C1N(CCC3)C(=O)[C@H]2CC(=O)N1CCN(C(=O)c2ccco2)CC1	x	x	n	x	n	x	x
CC(=O)NC1CCCCN(Cc2ccc(Cl)cc2)C1=O (stereo unspecified)	x	x	n	x	n	x	x
COc1cccc2c1[C@H](/C=C/c1ccccc1)[C@@H]([C@H](O)CO)OC2	x	x	n	x	n	x	x
Cc1ccc(NC(=O)Cc2nc(CCl)cs2)cc1	n	n	15	n	n	n	n
Oc1ccc2ccccc2c1C=Nn1c(-c2n[nH]c3c2CCC3)n[nH]c1=S	x	x	n	x	n	x	x
CN(CC(=O)N1CCc2ccccc21)S(=O)(=O)c1cccs1	n	n	16	n	n	n	n
CCn1ccc(=N)cc1	n	n	19.9	n	n	n	n
COc1ccc(-n2c(COc3ccc(Cl)cc3)nnc2SCC(=O)c2ccc(-c3ccccc3)cc2)cc1	x	x	n	x	n	x	x
O=C(COC(=O)c1cc(-c2cccc3ccccc23)nc2ccccc12)NC1CCS(=O)(=O)C1 (stereo unspecified)	n	n	29.8	n	n	n	19.7
O=C(CSc1nnc(-c2ccccn2)n1-c1ccccc1)Nc1ccc(OCc2ccccc2)cc1	x	x	n	x	n	x	x
CCOC(=O)C1(C)C(=O)CC2c3nc4ccccc4cc3CN2C1=O (stereo unspecified)	x	x	74.8	x	n	n	47.4
CC(C)C[C@@H]1COc2cc(F)ccc2S(=O)(=O)N1C	x	x	n	x	n	x	x
O=C(NCC(=O)N1CCN(S(=O)(=O)c2cccc(F)c2)CC1)c1ccc(Br)o1	n	n	15.8	n	n	n	n
O=C(CSc1nc2ccccc2[nH]1)Nc1nc(-c2ccc(Br)cc2)cs1	n	n	40.7	n	n	n	n
Cc1cc(NC(=O)COC(=O)c2ccc([N+](=O)[O-])cc2Cl)no1	n	n	98.2	n	n	n	n
O=C1C=C(NCc2ccncc2)CC(c2ccccc2)C1 (stereo unspecified)	n	n	n	n	n	x	x
Cc1cc2cc(CNC(=O)Nc3cccc(Cl)c3)ccc2n1C	n	n	70	n	n	n	18
Cc1ccc(C(=O)NC2CCCCN(Cc3cccc(F)c3)C2=O)cc1 (stereo unspecified)	x	x	n	x	n	x	x
Nc1nnc(CCC2CCCCC2)s1	n	n	16.7	n	n	n	n

Compound activity as filed in PubChem.
